The subject of data set [1] is Plasma. The data set is described as follows: Cmax in healthy human plasma assessed as metabolite BAY 78-1788 Cmax at 80 mg, po administered as four 20 mg immediate release tablets daily for 3 days during 10 hrs overnight fasting state measured after 3 day. It counts as ADME, organism-based. Further details: dose 80 mg, route oral. Particulars: in vivo, 72 h. The method, boiled down: (§1)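 Healthy Caucasian males took tablets once daily for 3 days with 240 ml water after a 10-h fast. Heparinised blood was drawn predose and at 0.25–14 h after the first and last doses. Plasma parent drug and metabolites M1–M3 were measured by LC/MS-MS (MRM, deuterated internal standard). Noncompartmental analysis gave Cmax observed, t1/2 = 0.693/kel and MRT = AUMC/AUC. Values are geometric means.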

The subject of data set [2] is Plasma. In words: AUC in healthy human plasma assessed as metabolite BAY 78-1788 AUC at 80 mg, po administered as four 20 mg immediate release tablets daily for 3 days during 10 hrs overnight fasting state measured after 1 day. It counts as ADME, organism-based. More on the design: dose 80 mg, time < 10 hr, route oral. Particulars: in vivo. In short, it runs like this: (§2)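 Healthy Caucasian male volunteers took 40 mg (two 20-mg IR tablets) or 80 mg (four tablets) orally once daily for 3 days, with 240 ml water after a 10-h fast. Plasma was sampled predose to 14 h after the first and last doses. M1/M2/M3 were quantified by LC/MS-MS MRM against a D4-labelled internal standard. Cmax was read from observed data and AUC by log-linear trapezoidal rule, noncompartmental, geometric means.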

The test system of data set [3] is Plasma. The data set is described as follows: AUC in healthy human plasma assessed as metabolite BAY 78-1788 AUC at 80 mg, po administered as four 20 mg immediate release tablets daily for 3 days during 10 hrs overnight fasting state measured after 3 day. It counts as ADME, organism-based. Further details: dose 80 mg, time < 10 hr, route oral. Particulars: in vivo. In short, it runs like this:
as §2

For data set [4], the system named is Plasma. The data set is described as follows: Tmax in healthy human plasma assessed as metabolite BAY 78-1788 Tmax at 80 mg, po administered as four 20 mg immediate release tablets daily for 3 days during 10 hrs overnight fasting state measured after 1 day. It counts as ADME, organism-based. Particulars: in vivo, 24 h. The method, boiled down:
(§3)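 Healthy Caucasian men (8 active, 4 placebo per dose) dosed with tablets daily for 3 days after 10-h fast. Lithium-heparin plasma sampled predose and 0.25–14 h after day-1 and day-3 doses, stored frozen. Parent and M1–M3 quantified by LC/MS-MS in positive-ion MRM. Tmax taken directly from observed individual data.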

Data set [5] relates to Plasma. The data set is described as follows: Tmax in healthy human plasma assessed as metabolite BAY 78-1788 Tmax at 80 mg, po administered as four 20 mg immediate release tablets daily for 3 days during 10 hrs overnight fasting state measured after 3 day. It counts as ADME, organism-based. Particulars: in vivo, 72 h. The method, boiled down: as §3
The test system of data set [6] is Plasma. The data set is described as follows: Half life in healthy human plasma assessed as metabolite BAY 78-1788 Half life at 80 mg, po administered as four 20 mg immediate release tablets daily for 3 days during 10 hrs overnight fasting state measured after 1 day. It is filed as ADME, organism-based. Particulars: in vivo, 24 h. The method, boiled down:
as §1

In data set [7] the test system is Plasma. The data set is described as follows: Half life in healthy human plasma assessed as metabolite BAY 78-1788 Half life at 80 mg, po administered as four 20 mg immediate release tablets daily for 3 days during 10 hrs overnight fasting state measured after 3 day. It counts as ADME, organism-based. Particulars: in vivo, 72 h. The method, boiled down:
as §1

The test system of data set [8] is Plasma. In words: Cmax in healthy human plasma assessed as metabolite BAY 78-1788 Cmax at 80 mg, po administered as single ascending doses during 10 hrs overnight fasting state. It counts as ADME, organism-based. More on the design: dose 80 mg, route oral. Particulars: in vivo. In short, it runs like this:
(§4)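 Healthy Caucasian male volunteers, single oral dose with 240 ml water after a 10-h overnight fast. Heparinised venous blood was drawn predose and at 0.25–14 h. Plasma was stored frozen. Parent drug and metabolites M1–M3 were measured by LC/MS-MS (MRM, deuterated internal standard). Noncompartmental analysis gave Cmax observed, t1/2 = 0.693/kel (terminal regression) and MRT = AUMC/AUC. Values are geometric means.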

Data set [9] has as its system Plasma. The data set is described as follows: AUC (0 to infinity) in healthy human plasma assessed as metabolite BAY 78-1788 AUC (0 to infinity) at 80 mg, po administered as single ascending doses during 10 hrs overnight fasting state. It is filed as ADME, organism-based. Further details: dose 80 mg, time infinity, route oral. Particulars: in vivo. In short, it runs like this: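 Healthy Caucasian male volunteers, single oral dose of 80 mg as four 20-mg immediate-release tablets, taken with 240 ml water after a 10-h overnight fast. Lithium-heparin venous blood was drawn predose and at 0.25–14 h, and plasma was stored frozen. Metabolites M1/M2/M3 were measured by LC/MS-MS (positive-ion MRM, deuterated internal standard). Noncompartmental analysis, AUC by log-linear trapezoidal rule extrapolated to infinity (Clast/kel), geometric means.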

The test system of data set [10] is Plasma. The data set is described as follows: Half-life in healthy human plasma assessed as metabolite BAY 78-1788 half-life at 80 mg, po administered as single ascending doses during 10 hrs overnight fasting state. It is filed as ADME, organism-based. Particulars: in vivo. In short, it runs like this:
as §4

Data set [11] deals with Plasma. In words: Ratio of AUC (0 to infinity) for metabolite BAY 78-1788 to AUC (0 to infinity) for compound in healthy human plasma at 40 mg, po administered as single dose for 3 days measured after 1 day. It is filed as ADME, organism-based. Particulars: in vivo, 24 h. The method, boiled down: (§5)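 Healthy Caucasian men (8 active, 4 placebo per dose) dosed with tablets daily for 3 days after 10-h fast. Plasma sampled 0.25–14 h after first and last doses. Parent and metabolites M1–M3 measured by LC/MS-MS (200 µl plasma). Metabolic ratio is metabolite AUC0-∞ divided by parent AUC0-∞ (log-linear trapezoidal, extrapolated by last concentration/kel). First vs third dose compared by paired t test.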

The subject of data set [12] is Plasma. The data set is described as follows: Ratio of AUC (0 to infinity) for metabolite BAY 78-1788 to AUC (0 to infinity) for compound in healthy human plasma at 40 mg, po administered as single dose for 3 days measured after 3 days. It is filed as ADME, organism-based. Particulars: in vivo, 72 h. The method, boiled down:
as §5

The subject of data set [13] is Plasma. The data set is described as follows: Ratio of AUC (0 to infinity) for metabolite BAY 78-1788 to AUC (0 to infinity) for compound in healthy human plasma at 80 mg, po administered as single dose for 3 days measured after 1 day. It counts as ADME, organism-based. Particulars: in vivo, 24 h. The method, boiled down: as §5
For data set [14], the system named is Plasma. In words: Ratio of AUC (0 to infinity) for metabolite BAY 78-1788 to AUC (0 to infinity) for compound in healthy human plasma at 80 mg, po administered as single dose for 3 days measured after 3 days. Particulars: in vivo, 72 h. It is filed as ADME, organism-based. The method, boiled down: as §5
In the next data set the test system is Plasmodium falciparum. In words: Antimalarial activity against Plasmodium falciparum K1 in human plasma assessed as inhibition of hypoxanthine uptake by intraerythrocytic malaria parasites by hypoxanthine incorporation assay. It is filed as functional, organism-based. The method, boiled down:
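K1 or TM90-C2A parasites were sorbitol-synchronized and cultured in RPMI 1640. Drug was diluted in drug-free human serum (0.04–40 ng/ml) or subject plasma was diluted twofold (8–8,192). Parasites were added at 2% hematocrit, 1% parasitemia (>95% rings), and [3H]hypoxanthine uptake was measured over 48 h. IC50 or ID50 came from concentration or dilution-response curves. Equivalent concentration = ID50 × IC50.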

In data set [15] the test system is Plasma. In words: Cmax in healthy human plasma assessed as metabolite BAY 78-1788 Cmax at 40 mg, po administered as two 20 mg immediate release tablets daily for 3 days during 10 hrs overnight fasting state measured after 1 day. It counts as ADME, organism-based. Further details: dose 40 mg, route oral. Particulars: in vivo, 24 h. The method, boiled down:
as §2

Data set [16] has as its system Plasma. In words: Cmax in healthy human plasma assessed as metabolite BAY 78-1788 Cmax at 40 mg, po administered as two 20 mg immediate release tablets daily for 3 days during 10 hrs overnight fasting state measured after 3 day. It is filed as ADME, organism-based. More on the design: dose 40 mg, route oral. Particulars: in vivo, 72 h. The method, boiled down: as §1

The subject of data set [17] is Plasma. The data set is described as follows: AUC in healthy human plasma assessed as metabolite BAY 78-1788 AUC at 40 mg, po administered as two 20 mg immediate release tablets daily for 3 days during 10 hrs overnight fasting state measured after 1 day. It counts as ADME, organism-based. Further details: dose 40 mg, time < 10 hr, route oral. Particulars: in vivo. The method, boiled down:
as §2

Data set [18] deals with Plasma. In words: AUC in healthy human plasma assessed as metabolite BAY 78-1788 AUC at 40 mg, po administered as two 20 mg immediate release tablets daily for 3 days during 10 hrs overnight fasting state measured after 3 day. It counts as ADME, organism-based. More on the design: dose 40 mg, time < 10 hr, route oral. Particulars: in vivo. In short, it runs like this:
as §2

For data set [19], the system named is Plasma. In words: Tmax in healthy human plasma assessed as metabolite BAY 78-1788 Tmax at 40 mg, po administered as two 20 mg immediate release tablets daily for 3 days during 10 hrs overnight fasting state measured after 1 day. It counts as ADME, organism-based. Particulars: in vivo, 24 h. In short, it runs like this:
as §3

The test system of data set [20] is Plasma. The data set is described as follows: Tmax in healthy human plasma assessed as metabolite BAY 78-1788 Tmax at 40 mg, po administered as two 20 mg immediate release tablets daily for 3 days during 10 hrs overnight fasting state measured after 3 day. It is filed as ADME, organism-based. Particulars: in vivo, 72 h. In short, it runs like this:
as §3

The subject of data set [21] is Plasma. In words: Half life in healthy human plasma assessed as metabolite BAY 78-1788 Half life at 40 mg, po administered as two 20 mg immediate release tablets daily for 3 days during 10 hrs overnight fasting state measured after 1 day. It counts as ADME, organism-based. Particulars: in vivo. In short, it runs like this: as §1
Data set [22] relates to Plasma. The data set is described as follows: Half life in healthy human plasma assessed as metabolite BAY 78-1788 Half life at 40 mg, po administered as two 20 mg immediate release tablets daily for 3 days during 10 hrs overnight fasting state measured after 3 day. It is filed as ADME, organism-based. Particulars: in vivo, 72 h. In short, it runs like this:
as §1

In data set [23] the test system is Plasma. The data set is described as follows: Cmax in healthy human plasma assessed as metabolite BAY 78-1788 Cmax at 80 mg, po administered as four 20 mg immediate release tablets daily for 3 days during 10 hrs overnight fasting state measured after 1 day. Particulars: in vivo, 24 h. Further details: dose 80 mg, route oral. It counts as ADME, organism-based. The method, boiled down: as §1

≈ marks a conversion by molar mass, not a printed value.

As for `C[C@H]1[C@H](N2CCS(=O)(=O)CC2)O[C@@H]2O[C@]3(C)C[C@H](O)[C@H]4[C@H](C)CC[C@@H]1[C@@]24OO3`, the Cmax in the data set on Plasma [1] amounted to 66.5 ng/mL; with Plasma [8] it was 108.9 ng/mL; with Plasma [15], 40.6 ng/mL; in the data set on Plasma [16] it was 36.4 ng/mL; with Plasma [23] it was 87.2 ng/mL. For the same compound, the AUC in the data set on Plasma [2] came to 302.4 ng·h/mL; in the data set with Plasma [3] it was 263 ng·h/mL; with Plasma [9], 379.9 ng·h/mL; with Plasma [17] it was 117.3 ng·h/mL; in the data set with Plasma [18] it was 115.1 ng·h/mL. Further, the time of peak concentration (Tmax) with Plasma [4] was 2 h; in the data set on Plasma [5] it was 2.5 h; in the data set with Plasma [19], 1.75 h; in the data set with Plasma [20], 2 h. Besides, the t1/2 in the data set on Plasma [6] was determined as 1.59 h; in the data set on Plasma [7] it was 1.44 h; with Plasma [10], 1.36 h; in the data set on Plasma [21], 1.31 h; in the data set on Plasma [22], 1.28 h. Also, the Ratio in the data set with Plasma [11] is listed as 0.71; in the data set on Plasma [12] it was 0.65; with Plasma [13], 0.91; with Plasma [14], 0.82. For the same compound, the IC50 in the data set on Plasmodium falciparum turned out to be 0.0257 µg/mL (≈ 0.0616 µM).

Source of the values: ChEMBL document CHEMBL1671864, “First assessment in humans of the safety, tolerability, pharmacokinetics, and ex vivo pharmacodynamic antimalarial activity of the new artemisinin derivative artemisone” (Antimicrob Agents Chemother, 2008).
